Bridge positions count the residues as written; N and C are the ends. Square brackets hold non-standard residues; d marks the D form. Peptide text beside a SMILES is read from it. * marks the point of attachment. X1 = CN(C)c1ccc2c(-c3ccc(C(=O)*)cc3C(=O)[O-])c3ccc(=[N+](C)C)cc-3oc2c1; R5 = C=CCCC[C@@](C)(N)C(=O)O; S5 = C=CCCC[C@](C)(N)C(=O)O
Legend:
[1] = tested on: A. thaliana seedlings (Col-0); assay: Root growth of A. thaliana seedlings with MeJA; format: in vivo, Arabidopsis thaliana; conditions: 7-day-old Col-0 seedlings, MeJA 50 µM on 1/2 MS, n = 15
Summary of the method: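 Surface-sterilized Col-0 seeds stratified 2–3 days at 4°C. Grown on half-strength MS plates (2% sucrose, 0.4% gellan gum) with MeJA (50 µM) ± test compound (10 µM), under 16 h light (75 µmol m-2 s-1)/8 h dark at 22°C. Whole-seedling root length measured (n = 15). Repeated three times; one-way ANOVA/Tukey's HSD, P < 0.01.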

[2] = target: T1, His-MYC3-FLAG (His6-SUMO-MYC3(44–238)-FLAG) (Arabidopsis thaliana, UniProt Q9FIP9); assay: Fluorescence anisotropy; format: binding; conditions: for fold lower Kd with His-MYC3-FLAG than that of 1: ratio of Kd of 1 to Kd of the peptide
T1 sequence (Q9FIP9 44-238): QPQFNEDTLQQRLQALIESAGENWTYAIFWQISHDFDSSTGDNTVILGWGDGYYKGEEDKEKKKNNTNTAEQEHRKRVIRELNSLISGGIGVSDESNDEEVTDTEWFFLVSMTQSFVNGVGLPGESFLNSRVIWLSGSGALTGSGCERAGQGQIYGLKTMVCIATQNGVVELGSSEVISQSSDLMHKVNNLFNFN

[3] = target: T2, His-EIN3-FLAG (His6-SUMO-EIN3(200–500)-FLAG) (Arabidopsis thaliana, UniProt O24606); assay: Fluorescence anisotropy; format: binding
T2 sequence (O24606 200-500): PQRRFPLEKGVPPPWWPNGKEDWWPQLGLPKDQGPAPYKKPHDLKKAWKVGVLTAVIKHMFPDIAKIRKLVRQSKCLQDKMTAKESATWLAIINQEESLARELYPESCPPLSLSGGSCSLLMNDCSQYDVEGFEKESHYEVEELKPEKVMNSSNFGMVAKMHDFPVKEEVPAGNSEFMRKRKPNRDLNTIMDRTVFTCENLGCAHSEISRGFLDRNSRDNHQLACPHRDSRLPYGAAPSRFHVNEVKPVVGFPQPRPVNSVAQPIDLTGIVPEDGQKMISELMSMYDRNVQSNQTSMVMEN
Summary of the method: (§1)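 FA titration at 25°C in 20 mM Tris-HCl pH 8.0, 200 mM NaCl, 10% glycerol, 10% cOmplete EDTA-free, with 2-mercaptoethanol (EIN3/EIL1 family). Protein added dropwise to 100 nM TMR-labelled peptide; His-EIN3-FLAG titrated 0–2 µM. Anisotropy read at ex/em 543/573.5 nm. Each point is the average of three independent measurements. Apparent Kd obtained by nonlinear curve fitting.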

His-EIL1-FLAG = target: T3, His-EIL1-FLAG (Arabidopsis thaliana, UniProt Q9SLH0); assay: Fluorescence anisotropy; format: binding
T3 sequence (Q9SLH0 201-501): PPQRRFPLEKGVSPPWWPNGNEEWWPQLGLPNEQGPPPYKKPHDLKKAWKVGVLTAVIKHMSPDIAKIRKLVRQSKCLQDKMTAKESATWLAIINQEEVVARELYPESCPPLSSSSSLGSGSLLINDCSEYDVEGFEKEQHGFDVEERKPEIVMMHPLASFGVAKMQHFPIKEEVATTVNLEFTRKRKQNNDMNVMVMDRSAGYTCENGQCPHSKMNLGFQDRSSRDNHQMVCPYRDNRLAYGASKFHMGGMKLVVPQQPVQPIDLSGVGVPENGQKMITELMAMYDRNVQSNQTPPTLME
Summary of the method: as §1

[4] = tested on: M. polymorpha gemmalings (Tak-1); assay: Growth; format: in vivo, Marchantia polymorpha; conditions: Tak-1 gemmalings on 1/2 B5 medium, OPDA 50 µM, n = 24
Summary of the method: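 Tak-1 gemmalings grown 2 weeks on half-strength Gamborg's B5 with 1% agar, containing OPDA (50 µM) ± test compound (10 µM). Continuous light 50–60 µmol m-2 s-1, 22°C. Plant area measured in mm2 (n = 24). Experiment repeated three times; one-way ANOVA/Tukey's HSD, P < 0.01.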

Structure (SMILES)	Kd [2]	fold lower Kd with His-MYC3-FLAG than that of 1 [2]	Kd [3]	also measured
CC/C=C\CC1C(=O)CCC1CC(=O)OC (stereo not shown) [MeJA, methyl jasmonate, reference compound]	–	–	–	root growth of seedlings [1]: severe root growth inhibition
CC[C@H](C)[C@H](NC(=O)[C@H](C)NC(=O)CNC(=O)[C@H](CCC(N)=O)NC(=O)[C@@H](NC(=O)[C@H](CC(=O)O)NC(=O)[C@H](CCCNC(=N)N)NC(=O)[C@H](Cc1ccccc1)NC(=O)[C@H](CO)NC(=O)[C@H](CCCNC(=N)N)NC(=O)[C@H](CCCNC(=N)N)NC(=O)[C@H](CCCNC(=N)N)NC(=O)[C@H](CC(=O)O)NC(=O)[C@H](CC(C)C)NC(=O)[C@H](Cc1ccccc1)NC(=O)[C@H](CCCCN)NC(=O)[C@H](CCC(N)=O)NC(=O)[C@H](Cc1ccccc1)NC(=O)c1ccc(-c2c3ccc(=[N+](C)C)cc-3oc3cc(N(C)C)ccc23)c(C(=O)[O-])c1)[C@@H](C)CC)C(=O)N[C@@H](CO)C(=O)N[C@@H](CCCCN)C(=O)N[C@H](C(=O)N[C@@H](CC(=O)O)C(=O)N1CCC[C@H]1C(=O)N[C@@H](CCC(=O)O)C(=O)N[C@]1(C)CCCC=CCCC[C@@](C)(C(=O)N[C@@H](CC(C)C)C(=O)N[C@@H](CC(C)C)C(=O)N[C@@H](C)C(=O)N[C@@H](CO)C(=O)N[C@H](C(=O)O)[C@@H](C)O)NC(=O)[C@H](CCCCN)NC(=O)[C@H]([C@@H](C)CC)NC1=O)[C@@H](C)CC [compound 3] (X1-FQKFLDRRRSFRDIQGAISKIDPE[R5]IK[S5]LLAST-OH; staple 25-28)	310 nM	0.67 fold	600 nM	–
CC[C@H](C)[C@H](NC(=O)[C@H](C)NC(=O)CNC(=O)[C@H](CCC(N)=O)NC(=O)[C@@H](NC(=O)[C@H](CC(=O)O)NC(=O)[C@H](CCCNC(=N)N)NC(=O)[C@H](Cc1ccccc1)NC(=O)[C@H](CO)NC(=O)[C@H](CCCNC(=N)N)NC(=O)[C@H](CCCNC(=N)N)NC(=O)[C@H](CCCNC(=N)N)NC(=O)[C@H](CC(=O)O)NC(=O)[C@H](CC(C)C)NC(=O)[C@H](Cc1ccccc1)NC(=O)[C@H](CCCCN)NC(=O)[C@H](CCC(N)=O)NC(=O)[C@H](Cc1ccccc1)NC(=O)c1ccc(-c2c3ccc(=[N+](C)C)cc-3oc3cc(N(C)C)ccc23)c(C(=O)[O-])c1)[C@@H](C)CC)C(=O)N[C@@H](CO)C(=O)N[C@@H](CCCCN)C(=O)N[C@H](C(=O)N[C@@H](CC(=O)O)C(=O)N1CCC[C@H]1C(=O)N[C@@H](CCC(=O)O)C(=O)N[C@H](C(=O)N[C@H](C(=O)N[C@@H](CCCCN)C(=O)N[C@@H](CO)C(=O)N[C@@H](CC(C)C)C(=O)N[C@@H](CC(C)C)C(=O)N[C@@H](C)C(=O)N[C@@H](CO)C(=O)N[C@H](C(=O)O)[C@@H](C)O)[C@@H](C)CC)[C@@H](C)CC)[C@@H](C)CC [compound 1] (X1-FQKFLDRRRSFRDIQGAISKIDPEIIKSLLAST-OH)	210 nM	–	–	Kd (His-EIL1-FLAG): 440 nM
CC[C@H](C)[C@H](NC(=O)[C@H](CCCCN)NC(=O)[C@H](CO)NC(=O)[C@@H](NC(=O)[C@]1(C)CCCC=CCCC[C@](C)(NC(=O)[C@H](CCCNC(=N)N)NC(=O)[C@H](Cc2ccccc2)NC(=O)[C@H](CO)NC(=O)[C@H](CCCNC(=N)N)NC(=O)[C@H](CCCNC(=N)N)NC(=O)[C@H](CCCNC(=N)N)NC(=O)[C@H](CC(=O)O)NC(=O)[C@H](CC(C)C)NC(=O)[C@H](Cc2ccccc2)NC(=O)[C@H](CCCCN)NC(=O)[C@H](CCC(N)=O)NC(=O)[C@H](Cc2ccccc2)NC(=O)c2ccc(-c3c4ccc(=[N+](C)C)cc-4oc4cc(N(C)C)ccc34)c(C(=O)[O-])c2)C(=O)N[C@@H]([C@@H](C)CC)C(=O)N[C@@H](CCC(N)=O)C(=O)NCC(=O)N1)[C@@H](C)CC)C(=O)N[C@@H](CC(=O)O)C(=O)N1CCC[C@H]1C(=O)N[C@@H](CCC(=O)O)C(=O)N[C@H](C(=O)N[C@H](C(=O)N[C@@H](CCCCN)C(=O)N[C@@H](CO)C(=O)N[C@@H](CC(C)C)C(=O)N[C@@H](CC(C)C)C(=O)N[C@@H](C)C(=O)N[C@@H](CO)C(=O)N[C@H](C(=O)O)[C@@H](C)O)[C@@H](C)CC)[C@@H](C)CC [compound 2] (X1-FQKFLDRRRSFR[S5]IQG[S5]ISKIDPEIIKSLLAST-OH; staple 13-17)	61 nM	7 fold	290 nM	–
CC/C=C\C[C@@H]1C(=O)C=C[C@@H]1CCCCCCCC(=O)O [OPDA, reference compound]	–	–	–	plant growth (plant area) [4]: inhibited plant growth
